Measurements as given in the M2OR odorant receptor database.

Assays:
Conditions in all cases: stereoisomer not certain
[1] = target: T1, OR10A3 (Homo sapiens) (UniProt P58181)
T1 sequence (whole entry): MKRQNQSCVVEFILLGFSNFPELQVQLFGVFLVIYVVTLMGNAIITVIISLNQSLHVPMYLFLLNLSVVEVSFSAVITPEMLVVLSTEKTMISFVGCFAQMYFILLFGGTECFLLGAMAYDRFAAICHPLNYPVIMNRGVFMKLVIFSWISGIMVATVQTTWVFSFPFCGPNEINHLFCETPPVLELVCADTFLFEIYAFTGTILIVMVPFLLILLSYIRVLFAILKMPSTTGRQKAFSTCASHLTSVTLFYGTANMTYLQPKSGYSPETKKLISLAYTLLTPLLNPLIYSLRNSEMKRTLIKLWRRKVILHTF
Outline: (§1)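 Transient luciferase assays in mammalian cell lines were common, though methods varied by source. The values come from published papers and their supplementary material, with extra details from the original authors when needed. Responsive refers to a measured signal the original authors judged statistically different from baseline, and non-responsive (inactive) to the remainder.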

[2] = target: T2, OR10A4 (Homo sapiens) (UniProt Q9H209)
T2 sequence (whole entry): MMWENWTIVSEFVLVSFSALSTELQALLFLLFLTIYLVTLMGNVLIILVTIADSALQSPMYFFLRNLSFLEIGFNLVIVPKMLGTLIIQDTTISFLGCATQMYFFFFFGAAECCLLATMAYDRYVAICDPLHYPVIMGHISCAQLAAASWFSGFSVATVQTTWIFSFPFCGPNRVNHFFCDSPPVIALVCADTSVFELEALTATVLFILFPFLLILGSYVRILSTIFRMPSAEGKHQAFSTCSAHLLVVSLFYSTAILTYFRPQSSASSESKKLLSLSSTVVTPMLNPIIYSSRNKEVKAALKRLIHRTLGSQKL
Outline: as §1

[3] = target: T3, OR10A5 (Homo sapiens) (UniProt Q9H207)
T3 sequence (whole entry): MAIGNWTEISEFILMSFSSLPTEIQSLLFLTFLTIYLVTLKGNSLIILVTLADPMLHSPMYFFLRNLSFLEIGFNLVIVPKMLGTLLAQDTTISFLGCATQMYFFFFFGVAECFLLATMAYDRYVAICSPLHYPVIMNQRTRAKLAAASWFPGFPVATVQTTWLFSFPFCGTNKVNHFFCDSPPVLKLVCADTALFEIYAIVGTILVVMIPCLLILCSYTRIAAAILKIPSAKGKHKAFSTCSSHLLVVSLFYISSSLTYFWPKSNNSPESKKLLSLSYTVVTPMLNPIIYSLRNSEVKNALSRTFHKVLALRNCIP
Outline: as §1

[4] = target: T4, OR10A6 (Homo sapiens) (UniProt Q8NH74)
T4 sequence (whole entry): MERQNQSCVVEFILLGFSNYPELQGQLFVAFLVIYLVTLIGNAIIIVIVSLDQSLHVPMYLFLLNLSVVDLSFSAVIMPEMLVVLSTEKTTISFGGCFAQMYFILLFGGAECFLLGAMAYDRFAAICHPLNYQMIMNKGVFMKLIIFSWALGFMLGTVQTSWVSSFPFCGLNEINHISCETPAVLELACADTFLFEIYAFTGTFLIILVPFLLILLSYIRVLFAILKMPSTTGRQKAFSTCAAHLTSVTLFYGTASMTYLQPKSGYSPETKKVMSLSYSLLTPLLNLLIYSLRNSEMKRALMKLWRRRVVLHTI
Outline: as §1

[5] = target: T5, OR10A7 (Homo sapiens) (UniProt Q8NGE5)
T5 sequence (whole entry): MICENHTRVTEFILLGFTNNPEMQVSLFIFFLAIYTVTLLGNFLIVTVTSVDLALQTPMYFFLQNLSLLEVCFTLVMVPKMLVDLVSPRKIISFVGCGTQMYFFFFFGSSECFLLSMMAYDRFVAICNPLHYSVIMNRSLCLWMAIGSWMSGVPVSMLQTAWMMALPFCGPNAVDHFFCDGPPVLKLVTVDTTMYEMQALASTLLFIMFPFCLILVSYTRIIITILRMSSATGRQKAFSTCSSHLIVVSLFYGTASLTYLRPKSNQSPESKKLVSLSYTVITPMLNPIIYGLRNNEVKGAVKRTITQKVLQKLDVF
Outline: as §1

[6] = target: T6, OR10AD1 (Homo sapiens) (UniProt Q8NGE0)
T6 sequence (whole entry): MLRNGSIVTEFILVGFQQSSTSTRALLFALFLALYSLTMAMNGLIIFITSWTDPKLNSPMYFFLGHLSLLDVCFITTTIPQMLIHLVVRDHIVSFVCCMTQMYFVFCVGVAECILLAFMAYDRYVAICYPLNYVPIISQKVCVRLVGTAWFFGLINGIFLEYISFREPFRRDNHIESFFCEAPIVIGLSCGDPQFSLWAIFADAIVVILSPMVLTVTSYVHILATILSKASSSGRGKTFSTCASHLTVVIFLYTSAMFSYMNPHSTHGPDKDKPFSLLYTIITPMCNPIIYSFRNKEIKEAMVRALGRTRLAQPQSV
Outline: as §1

[7] = target: T7, OR10AG1 (Homo sapiens) (UniProt Q8NH19)
T7 sequence (whole entry): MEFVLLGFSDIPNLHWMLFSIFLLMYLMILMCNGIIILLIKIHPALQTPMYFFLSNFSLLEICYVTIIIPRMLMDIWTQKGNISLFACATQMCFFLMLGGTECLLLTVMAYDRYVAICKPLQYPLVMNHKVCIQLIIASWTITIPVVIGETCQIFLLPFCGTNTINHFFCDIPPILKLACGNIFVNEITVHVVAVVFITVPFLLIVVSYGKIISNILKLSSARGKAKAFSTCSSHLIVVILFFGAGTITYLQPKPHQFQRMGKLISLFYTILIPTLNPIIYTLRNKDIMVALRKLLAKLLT
Outline: as §1

[8] = target: T8, OR10C1 (Homo sapiens) (UniProt Q96KK4)
T8 sequence (whole entry): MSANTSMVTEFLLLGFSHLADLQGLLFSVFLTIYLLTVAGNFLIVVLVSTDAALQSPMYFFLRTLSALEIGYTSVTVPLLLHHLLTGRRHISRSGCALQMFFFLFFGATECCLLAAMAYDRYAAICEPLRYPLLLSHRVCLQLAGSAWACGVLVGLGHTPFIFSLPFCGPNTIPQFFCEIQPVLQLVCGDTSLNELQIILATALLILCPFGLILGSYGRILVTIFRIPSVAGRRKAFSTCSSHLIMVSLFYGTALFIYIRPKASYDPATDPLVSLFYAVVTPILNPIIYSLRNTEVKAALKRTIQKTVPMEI
Outline: as §1

[9] = target: T9, OR10D3 (Homo sapiens) (UniProt Q8NH80)
T9 sequence (whole entry): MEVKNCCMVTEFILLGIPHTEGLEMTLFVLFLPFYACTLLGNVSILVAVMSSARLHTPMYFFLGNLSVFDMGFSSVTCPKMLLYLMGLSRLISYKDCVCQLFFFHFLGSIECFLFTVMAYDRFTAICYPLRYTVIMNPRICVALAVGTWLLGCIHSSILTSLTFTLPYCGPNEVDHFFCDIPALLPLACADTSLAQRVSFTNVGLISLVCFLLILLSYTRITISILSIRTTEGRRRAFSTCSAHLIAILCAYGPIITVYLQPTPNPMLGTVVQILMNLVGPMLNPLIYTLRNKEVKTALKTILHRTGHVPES
Outline: as §1

[10] = target: T10, OR10G2 (Homo sapiens) (UniProt Q8NGC3)
T10 sequence (whole entry): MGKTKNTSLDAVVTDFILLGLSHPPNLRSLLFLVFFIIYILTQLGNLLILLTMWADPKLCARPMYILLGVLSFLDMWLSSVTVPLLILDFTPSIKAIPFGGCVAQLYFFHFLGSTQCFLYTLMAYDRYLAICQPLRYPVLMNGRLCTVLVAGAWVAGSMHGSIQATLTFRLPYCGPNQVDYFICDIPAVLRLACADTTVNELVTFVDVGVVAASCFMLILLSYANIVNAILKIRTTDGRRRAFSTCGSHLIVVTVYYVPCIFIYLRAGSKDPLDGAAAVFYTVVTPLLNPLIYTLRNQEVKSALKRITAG
Outline: as §1

[11] = target: T11, OR10G3 (Homo sapiens) (UniProt Q8NGC4)
T11 sequence (whole entry): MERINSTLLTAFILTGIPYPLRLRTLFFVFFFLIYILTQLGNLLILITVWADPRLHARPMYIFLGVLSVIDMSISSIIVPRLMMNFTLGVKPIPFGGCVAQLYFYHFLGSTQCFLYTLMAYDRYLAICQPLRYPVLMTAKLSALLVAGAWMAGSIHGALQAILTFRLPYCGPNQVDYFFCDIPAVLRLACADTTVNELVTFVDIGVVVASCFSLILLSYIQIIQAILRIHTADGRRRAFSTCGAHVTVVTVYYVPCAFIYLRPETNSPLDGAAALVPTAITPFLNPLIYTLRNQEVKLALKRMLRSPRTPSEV
Outline: as §1

[12] = target: T12, OR10G4 (Homo sapiens) (UniProt Q8NGN3)
T12 sequence (whole entry): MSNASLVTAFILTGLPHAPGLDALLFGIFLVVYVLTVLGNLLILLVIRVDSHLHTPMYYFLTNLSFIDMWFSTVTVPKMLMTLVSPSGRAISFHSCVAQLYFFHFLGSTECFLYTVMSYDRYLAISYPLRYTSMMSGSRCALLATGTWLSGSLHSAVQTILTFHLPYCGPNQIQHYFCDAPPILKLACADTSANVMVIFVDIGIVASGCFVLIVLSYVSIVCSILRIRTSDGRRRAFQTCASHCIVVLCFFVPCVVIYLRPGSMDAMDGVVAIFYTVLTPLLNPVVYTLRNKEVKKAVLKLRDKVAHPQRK
Outline: as §1

[13] = target: T13, OR10G6 (Homo sapiens) (UniProt Q8NH81)
T13 sequence (whole entry): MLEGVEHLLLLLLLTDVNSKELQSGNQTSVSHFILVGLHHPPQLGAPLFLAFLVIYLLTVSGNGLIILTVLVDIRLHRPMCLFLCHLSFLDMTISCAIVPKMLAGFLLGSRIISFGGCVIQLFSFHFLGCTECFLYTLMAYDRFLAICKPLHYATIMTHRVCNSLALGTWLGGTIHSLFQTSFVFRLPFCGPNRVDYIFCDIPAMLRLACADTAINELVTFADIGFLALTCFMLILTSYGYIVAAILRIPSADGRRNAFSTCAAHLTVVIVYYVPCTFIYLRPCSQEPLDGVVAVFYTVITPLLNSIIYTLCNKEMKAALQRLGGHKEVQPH
Outline: as §1

[14] = target: T14, OR10G7 (Homo sapiens) (UniProt Q8NGN6)
T14 sequence (whole entry): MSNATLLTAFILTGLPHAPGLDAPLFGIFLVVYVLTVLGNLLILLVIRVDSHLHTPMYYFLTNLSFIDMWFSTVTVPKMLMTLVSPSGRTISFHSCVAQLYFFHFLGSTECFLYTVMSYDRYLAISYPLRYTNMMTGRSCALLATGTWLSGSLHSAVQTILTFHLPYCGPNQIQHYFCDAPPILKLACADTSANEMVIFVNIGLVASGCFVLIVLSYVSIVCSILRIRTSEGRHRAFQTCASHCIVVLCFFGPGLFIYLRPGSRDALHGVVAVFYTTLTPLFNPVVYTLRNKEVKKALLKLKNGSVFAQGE
Outline: as §1

[15] = target: T15, OR10G8 (Homo sapiens) (UniProt Q8NGN5)
T15 sequence (whole entry): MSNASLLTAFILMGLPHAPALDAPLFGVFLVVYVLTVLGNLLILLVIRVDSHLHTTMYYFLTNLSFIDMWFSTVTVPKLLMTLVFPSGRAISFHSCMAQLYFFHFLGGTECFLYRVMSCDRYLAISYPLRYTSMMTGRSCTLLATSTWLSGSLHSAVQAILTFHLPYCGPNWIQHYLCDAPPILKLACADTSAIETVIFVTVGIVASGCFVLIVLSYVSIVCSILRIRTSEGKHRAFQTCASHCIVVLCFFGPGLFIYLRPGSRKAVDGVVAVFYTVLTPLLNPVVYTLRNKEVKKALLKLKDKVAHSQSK
Outline: as §1

[16] = target: T16, OR10G9 (Homo sapiens) (UniProt Q8NGN4)
T16 sequence (whole entry): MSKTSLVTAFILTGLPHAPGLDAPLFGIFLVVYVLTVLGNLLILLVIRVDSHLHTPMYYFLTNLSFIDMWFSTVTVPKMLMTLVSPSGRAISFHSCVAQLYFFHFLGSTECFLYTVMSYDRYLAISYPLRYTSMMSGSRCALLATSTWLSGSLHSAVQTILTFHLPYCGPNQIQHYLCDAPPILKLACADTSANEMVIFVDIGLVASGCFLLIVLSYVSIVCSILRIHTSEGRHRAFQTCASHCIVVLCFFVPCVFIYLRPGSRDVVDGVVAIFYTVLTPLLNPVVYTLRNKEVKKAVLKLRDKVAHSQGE
Outline: as §1

[17] = target: T17, OR10H1 (Homo sapiens) (UniProt Q9Y4A9)
T17 sequence (whole entry): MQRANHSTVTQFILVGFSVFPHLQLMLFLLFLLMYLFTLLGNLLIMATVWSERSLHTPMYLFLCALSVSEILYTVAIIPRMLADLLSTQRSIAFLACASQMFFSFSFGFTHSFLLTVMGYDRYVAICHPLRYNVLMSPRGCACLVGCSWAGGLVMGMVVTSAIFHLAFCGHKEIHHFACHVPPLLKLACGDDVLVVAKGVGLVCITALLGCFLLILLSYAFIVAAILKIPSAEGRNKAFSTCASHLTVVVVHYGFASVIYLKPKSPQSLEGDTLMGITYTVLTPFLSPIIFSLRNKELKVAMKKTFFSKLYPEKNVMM
Outline: as §1

[18] = target: T18, OR10H2 (Homo sapiens) (UniProt O60403)
T18 sequence (whole entry): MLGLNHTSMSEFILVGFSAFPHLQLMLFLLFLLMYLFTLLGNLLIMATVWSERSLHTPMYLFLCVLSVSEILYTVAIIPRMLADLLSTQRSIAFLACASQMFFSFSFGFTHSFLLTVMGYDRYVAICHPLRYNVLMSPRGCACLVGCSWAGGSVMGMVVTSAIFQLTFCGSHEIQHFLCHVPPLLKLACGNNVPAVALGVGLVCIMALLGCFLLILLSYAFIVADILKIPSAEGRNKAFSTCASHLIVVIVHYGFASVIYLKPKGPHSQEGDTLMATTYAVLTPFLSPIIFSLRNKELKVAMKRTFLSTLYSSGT
Outline: as §1

[19] = target: T19, OR10H3 (Homo sapiens) (UniProt O60404)
T19 sequence (whole entry): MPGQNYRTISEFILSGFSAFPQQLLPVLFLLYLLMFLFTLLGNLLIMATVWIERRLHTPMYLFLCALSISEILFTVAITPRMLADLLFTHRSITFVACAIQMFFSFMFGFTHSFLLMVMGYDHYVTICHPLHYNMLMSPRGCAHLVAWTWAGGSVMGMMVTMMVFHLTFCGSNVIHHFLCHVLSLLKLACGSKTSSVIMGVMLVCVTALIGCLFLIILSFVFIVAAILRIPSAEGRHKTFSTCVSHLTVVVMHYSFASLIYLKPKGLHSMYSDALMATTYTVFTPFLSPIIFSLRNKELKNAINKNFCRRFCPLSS
Outline: as §1

Measured: odorant receptor agonist call;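 further: active if original authors judged signal statistically different from baseline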

CCC1OC(C)=C(O)C1=O (centres undefined)
inactive: all assays above
